OXTR potentiator: potentiates the human oxytocin receptor response; activation, % at 3 µM; P30559; CHO-OTR cells, Fluo-8 calcium fluorescence, potentiator mode; 0% = oxytocin EC15, 100% = EC100; hit rate 0.061% among 320,000; AID 2445;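 active = activation above that plate's cutoff, the mean activation of tested compounds plus 3 SD, cut at about 6.6% in these data, passing the limit was not always enough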
Target sequence (P30559 whole entry, looked up): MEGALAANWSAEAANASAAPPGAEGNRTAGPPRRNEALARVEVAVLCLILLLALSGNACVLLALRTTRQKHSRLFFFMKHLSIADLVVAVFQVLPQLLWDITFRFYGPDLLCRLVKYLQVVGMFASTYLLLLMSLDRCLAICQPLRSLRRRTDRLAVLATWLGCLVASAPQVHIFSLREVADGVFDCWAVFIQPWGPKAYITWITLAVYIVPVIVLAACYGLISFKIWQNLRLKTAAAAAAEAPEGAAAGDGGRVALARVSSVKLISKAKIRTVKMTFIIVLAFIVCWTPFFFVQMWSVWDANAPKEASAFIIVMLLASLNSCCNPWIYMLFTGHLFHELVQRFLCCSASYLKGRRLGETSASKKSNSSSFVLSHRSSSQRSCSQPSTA
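Replication – single well per compound, singlicate · Assay system – CHO cell line stably expressing human OTR · Timing – 6 min pre-incubation, 100 s read · Measure – normalized max/min fluorescence ratio, % activation · Doses – 3.0 µM, one dose · Detection – Fluo-8 calcium dye fluorescence · Probe or stimulus – oxytocin near EC15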
TAAR1 ag: agonists of human TAAR1; AID 624467; CHO RD-HGA16 TAAR1, Fluo-8 calcium fluorescence; vehicle wells 0%, saturating PEA agonist 100%; activation, % at 3 µM; hit rate 0.99% among 360,000; Q96RJ0;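 active = activation above the mean activation of all test compounds in the run plus 3 SD, cut at about 38% in these data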
Target sequence (Q96RJ0 whole entry, looked up): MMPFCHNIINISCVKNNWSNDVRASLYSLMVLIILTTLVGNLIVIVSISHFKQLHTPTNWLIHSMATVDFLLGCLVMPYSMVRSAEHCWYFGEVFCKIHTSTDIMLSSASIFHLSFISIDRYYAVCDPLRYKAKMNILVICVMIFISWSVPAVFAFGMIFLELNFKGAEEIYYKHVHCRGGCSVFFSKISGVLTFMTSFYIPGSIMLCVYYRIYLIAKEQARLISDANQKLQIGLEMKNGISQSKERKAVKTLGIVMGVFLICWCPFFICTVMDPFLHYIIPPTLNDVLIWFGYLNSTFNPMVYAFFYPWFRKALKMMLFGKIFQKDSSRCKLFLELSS
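System: CHO-derived RD-HGA16 cells with stable Gα16 and human TAAR1. Times: 17-24 h plating, Fluo-8 75 min 37 °C, 30 min RT. Measured by: calcium-sensitive Fluo-8 signal, excitation 470-495, emission 515-575 nm. Read-out basis: % activation relative to PEA EC100 response. Control set: DMSO and PEA EC100. Repeats: no replicates (n 1).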
TAAR1 antagonist: antagonists of human TAAR1. hit rate 1.5% among 360,000. inhibition, % at 3 µM. CHO RD-HGA16 TAAR1, Fluo-8 calcium fluorescence, antagonist. AID 624466;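 active = inhibition above a per-plate cutoff, the mean inhibition of test compounds on that plate plus 3 SD, cut at about 49% in these data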
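Test system: RD-HGA16 CHO cells with stable hTAAR1 and Gα16 / Probe or stimulus: EC80 β-phenethylamine stimulus / Times: seeding 17-24 h prior, 75-min 37 °C, 30-min RT dye loading / Detection: Fluo-8 calcium-sensitive fluorescence / Read-out basis: % inhibition scaled between DMSO and EC80 PEA controls / Repeats: singlicate, one well per test compound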
V1aR counter: counter-screen for oxytocin receptor agonists: human V1a receptor agonists | P37288 | CHO-V1R cells, Fluo-8 calcium fluorescence, agonist mode; 0% DMSO, 100% 3 nM vasopressin | activation, % at 3 µM | hit rate 0.25% among 320,000 | AID 2797;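 active = activation above the mean activation of all tested compounds plus 3 SD, per screening run, cut at about 20% in these data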;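 also: signal is peak over basal fluorescence ratio across a 100 second FLIPR read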
OXTR ag: human OXTR agonism; CHO-OTR cells, Fluo-8 calcium fluorescence; normalized: DMSO 0%, oxytocin 100%; activation, % at 3 µM; hit rate 0.32% among 320,000; AID 2435;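 active = activation above the mean of all tested compounds plus 3 SD, cutoff set per screening run, cut at about 20% in these data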;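 also: peak over basal fluorescence ratio from a 100 s FLIPR kinetic read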
TAAR1 ag conf: confirmation of human TAAR1 agonists | shares compounds with TAAR1 ag | CHO RD-HGA16 TAAR1, Fluo-8 calcium fluorescence; scaled: DMSO 0%, maximal phenethylamine 100% | activation, % at 3 µM | hit rate 82% among 2,400 | AID 651783;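 active = activation above a cutoff set at the run's mean compound activation plus 3 SD, cut at about 39% in these data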
Ga16 ag counter: counter-screen for TAAR1 agonists: nonselective agonists in parental cells; hit rate 50% among 2,400; CHO-Ga16 parental, Fluo-8 calcium fluorescence; normalized to maximal ATP response, DMSO zero; shares compounds with TAAR1 ag; AID 651787; activation, % at 3 µM;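 active = activation above the run cutoff, the mean activation over all tested wells plus 3 SD, cut at about 12% in these data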
TAAR1 desens: counter-screen for human TAAR1 agonists: agonists that desensitize TAAR1. inhibition, % at 3 µM. shares compounds with TAAR1 ag. hit rate 46% among 2,400. CHO RD-HGA16 hTAAR1, Fluo-8 calcium, beta-PEA response inhibition;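 active = inhibition above the run cutoff, the mean inhibition of all test compounds plus 3 SD, cut at about 49% in these data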;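 also: beta-PEA stimulus applied at its EC80; loss of beta-PEA calcium signal after compound pretreatment read as receptor desensitization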
Ga16 antag count: counter-screen for TAAR1 agonists: nonselective Ga16 antagonists. inhibition, % at 3 µM. AID 651952. hit rate 39% among 2,400. CHO-Ga16 ATP-induced calcium, Fluo-8 fluorescence. shares compounds with TAAR1 ag;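 active = inhibition above the plate's mean compound inhibition plus 3 SD, computed per plate, cut at about 22% in these data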
Each line names hits and unclear results; the compound was inactive in the other large screens (follow-up assays come after a bar, where shown). Hits are enriched below; roughly 2.3% of the tested compounds scored in any of these assays.

COc1ccccc1C/C(N)=N/OC(=O)COc1cccc2ccccc12	none
COc1ccc(C(=O)NNC(=S)NC(=O)c2ccc(Cl)cc2)cc1	TAAR1 ag 176, TAAR1 antagonist 106, V1aR counter 76, OXTR ag 71 | TAAR1 ag conf 141 | Ga16 ag counter 117 | TAAR1 desens 102 | Ga16 antag count 86
COc1ccc(C[C@@H]2CN3C(=NC[C@@H]3C)N2CCNC(=O)c2ccc(C)c(Br)c2)cc1	TAAR1 ag 45 | TAAR1 ag conf 54 | Ga16 ag counter 15 | TAAR1 desens inactive | Ga16 antag count inactive
CCN(CC)c1ccc2cc(C(N)=O)c(=O)oc2c1	none
Cc1ccccc1CNC(=O)/C=C\C(=O)O	none
N#Cc1ccc(S(=O)(=O)NCC2CCN(C(=O)C(=O)c3cc4ccccc4o3)CC2)cc1	none (no result: OXTR potentiator, V1aR counter, OXTR ag)
Cc1nn(Cc2ccccc2Cl)c(C)c1NC(=O)c1cc(-c2ccc(F)cc2)on1	TAAR1 ag 55, TAAR1 antagonist 63 | TAAR1 ag conf inactive | Ga16 ag counter inactive | TAAR1 desens 53 | Ga16 antag count 26
COc1cc(OC)cc(C(=O)NC(=S)NNC(=O)[C@H]2C[C@@H]2c2ccccc2)c1	TAAR1 ag 174, TAAR1 antagonist 107, OXTR ag 23 | TAAR1 ag conf 113 | Ga16 ag counter 102 | TAAR1 desens 89 | Ga16 antag count 65
COc1ccc(-c2cc3nc(-c4ccccc4)cc(N4CCCC(O)C4)n3n2)cc1 (stereo not given)	none
O=C(COC(=O)c1ccc(N2CCOCC2)c([N+](=O)[O-])c1)Nc1ccc2c(c1)OCO2	none
CC(Cc1ccccc1)NC(=O)C1CCCNC1=O (stereo not given)	none
COc1ccc(CCNC(=O)C2CC=CCC2C(=O)O)cc1 (stereo not given)	TAAR1 ag 50 | TAAR1 ag conf 60 | Ga16 ag counter inactive | TAAR1 desens inactive | Ga16 antag count inactive
COc1ccc(-c2[nH]c(-c3ccc(C)cc3)nc2SCC(=O)Nc2nccs2)cc1	none
O=C(NNC(=S)NC(=O)c1sc2ccccc2c1Cl)c1ccc(Cl)cc1	TAAR1 ag 91, TAAR1 antagonist 50, V1aR counter 57, OXTR ag 46 | TAAR1 ag conf 163 | Ga16 ag counter 141 | TAAR1 desens 106 | Ga16 antag count 103
COc1ccc(C(=O)NC(=S)NNC(=O)[C@H]2C[C@@H]2c2ccccc2)cc1OC	TAAR1 ag 121, TAAR1 antagonist 49 | TAAR1 ag conf 90 | Ga16 ag counter 70 | TAAR1 desens 70 | Ga16 antag count 43
O=C(CCCN1C(=O)c2ccccc2C1=O)N1CCc2ccccc2C1	TAAR1 ag 69 | TAAR1 ag conf 83 | Ga16 ag counter inactive | TAAR1 desens inactive | Ga16 antag count inactive
Cc1cccc(OCC(=O)N2CCc3ccccc3C2)c1	TAAR1 ag 55 | TAAR1 ag conf 69 | Ga16 ag counter inactive | TAAR1 desens inactive | Ga16 antag count inactive
COc1cc(OC)cc(C(=O)NC(=S)NNC(=O)Cc2cccs2)c1	TAAR1 ag 80 | TAAR1 ag conf 56 | Ga16 ag counter 37 | TAAR1 desens inactive | Ga16 antag count inactive
CCOC(=O)C1(C)CCCCCN1C(=O)c1ccc(N(C)C)cc1 (stereo not given)	none (no result: OXTR potentiator, V1aR counter, OXTR ag)
O=C(NCCc1ccccc1)C(=O)NCC1CCCN1S(=O)(=O)c1cccs1 (stereo not given)	TAAR1 ag 88.7, TAAR1 antagonist 68.7 | TAAR1 ag conf 98.0 | Ga16 ag counter inactive | TAAR1 desens 94.6 | Ga16 antag count 26.6
Nc1nc(N)c2cc(CNc3ccc(Cl)c(Cl)c3)ccc2n1	TAAR1 ag 64, TAAR1 antagonist 53 (no result: OXTR potentiator, V1aR counter, OXTR ag) | TAAR1 ag conf 80 | Ga16 ag counter 42 | TAAR1 desens 74 | Ga16 antag count 66
CC(C)CCCCCCCCc1cccc(O)c1C(=O)O	TAAR1 ag 130, TAAR1 antagonist 98 (no result: OXTR potentiator, V1aR counter, OXTR ag) | TAAR1 ag conf 114 | Ga16 ag counter 89 | TAAR1 desens 104 | Ga16 antag count 92
COC(=O)[C@]12CCCCC=C1N(Cc1ccco1)C(=O)[C@H](CC(=O)NCCc1ccccc1OC)C2	TAAR1 ag 51 (no result: OXTR potentiator, V1aR counter, OXTR ag) | TAAR1 ag conf inactive | Ga16 ag counter inactive | TAAR1 desens inactive | Ga16 antag count inactive
Cc1ccc(C)c2[nH]c(=O)c(C(c3nnnn3Cc3ccco3)N3CCc4ccccc4C3)cc12 (stereo not given)	TAAR1 ag 52 | TAAR1 ag conf 58 | Ga16 ag counter inactive | TAAR1 desens inactive | Ga16 antag count inactive
CC(NC(=O)COC(=O)CCC(=O)c1ccc(F)cc1)c1ccccc1 (stereo not given)	none
O=[N+]([O-])c1cc(/C=N\Nc2nc(-c3ccccc3)cs2)ccc1O	TAAR1 ag 69 | TAAR1 ag conf 44 | Ga16 ag counter 53 | TAAR1 desens inactive | Ga16 antag count 29
CCCC(=O)N1CC(=O)Nc2ccc(F)cc2C1c1ccccc1 (stereo not given)	none
CC(C)c1ccc(/C=C/C(=O)NCCC2=CCCCC2)cc1	none
CC1CCCCN1C(=S)NCCc1ccccc1 (stereo not given)	TAAR1 ag 47 | TAAR1 ag conf inactive | Ga16 ag counter inactive | TAAR1 desens inactive | Ga16 antag count inactive
CCOC(=O)c1sc(NC(=S)NC(=O)c2cccc(OC)c2)nc1C	none
COCCN(C(=O)Cc1cccs1)C(C(=O)NCc1ccc(OC)cc1)c1ccc(OC)cc1 (stereo not given)	none
CCOc1cccc(-c2c(C(=O)N/N=C/c3ccsc3)nnn2-c2nonc2N)c1	TAAR1 ag 118, V1aR counter 24, OXTR ag 25 | TAAR1 ag conf 136 | Ga16 ag counter 93 | TAAR1 desens 67 | Ga16 antag count 27
CCCN1CN(CCc2ccccc2)CNC1=S	none (no result: TAAR1 ag, TAAR1 antagonist) | Ga16 ag counter inactive | Ga16 antag count inactive
CC1(c2ccc(OC(F)F)cc2)NC(=O)N(CC(=O)Nc2ccc(OC(F)F)cc2)C1=O (stereo not given)	TAAR1 ag 103, TAAR1 antagonist 83, V1aR counter 28, OXTR ag 40 | TAAR1 ag conf 97 | Ga16 ag counter 46 | TAAR1 desens 82 | Ga16 antag count 56
O=C(CNCCc1ccccc1)Nc1ccc(C(=O)N2CCCCC2)cc1	TAAR1 ag 46.2 | TAAR1 ag conf 68.7 | Ga16 ag counter inactive | TAAR1 desens inactive | Ga16 antag count inactive
C(=N\Nc1nc(N2CCCCCC2)nc(N2CCCCCC2)n1)/c1ccccc1	none
COc1ccc(CCNC(C)=O)cc1	none
COc1ccc(NC(=O)N(O)C2(C#N)CCCCC2)cc1	none (no result: OXTR potentiator, V1aR counter, OXTR ag)
